Test results published in ChEMBL document CHEMBL4627265, “Optimization of 8-oxoadenines with toll-like-receptor 7 and 8 activity” (Bioorg Med Chem Lett, 2020).
Activity calls are given as the source filed them. The rule behind the calls is not given here.

Legend:
Format in all cases: cell-based
[1] = molecular target: T1, Toll-like receptor 8 (Homo sapiens) (UniProt Q9NR97); test: Agonist activity at TLR8 in human PBMC assessed as TNFalpha level
T1 sequence (whole entry): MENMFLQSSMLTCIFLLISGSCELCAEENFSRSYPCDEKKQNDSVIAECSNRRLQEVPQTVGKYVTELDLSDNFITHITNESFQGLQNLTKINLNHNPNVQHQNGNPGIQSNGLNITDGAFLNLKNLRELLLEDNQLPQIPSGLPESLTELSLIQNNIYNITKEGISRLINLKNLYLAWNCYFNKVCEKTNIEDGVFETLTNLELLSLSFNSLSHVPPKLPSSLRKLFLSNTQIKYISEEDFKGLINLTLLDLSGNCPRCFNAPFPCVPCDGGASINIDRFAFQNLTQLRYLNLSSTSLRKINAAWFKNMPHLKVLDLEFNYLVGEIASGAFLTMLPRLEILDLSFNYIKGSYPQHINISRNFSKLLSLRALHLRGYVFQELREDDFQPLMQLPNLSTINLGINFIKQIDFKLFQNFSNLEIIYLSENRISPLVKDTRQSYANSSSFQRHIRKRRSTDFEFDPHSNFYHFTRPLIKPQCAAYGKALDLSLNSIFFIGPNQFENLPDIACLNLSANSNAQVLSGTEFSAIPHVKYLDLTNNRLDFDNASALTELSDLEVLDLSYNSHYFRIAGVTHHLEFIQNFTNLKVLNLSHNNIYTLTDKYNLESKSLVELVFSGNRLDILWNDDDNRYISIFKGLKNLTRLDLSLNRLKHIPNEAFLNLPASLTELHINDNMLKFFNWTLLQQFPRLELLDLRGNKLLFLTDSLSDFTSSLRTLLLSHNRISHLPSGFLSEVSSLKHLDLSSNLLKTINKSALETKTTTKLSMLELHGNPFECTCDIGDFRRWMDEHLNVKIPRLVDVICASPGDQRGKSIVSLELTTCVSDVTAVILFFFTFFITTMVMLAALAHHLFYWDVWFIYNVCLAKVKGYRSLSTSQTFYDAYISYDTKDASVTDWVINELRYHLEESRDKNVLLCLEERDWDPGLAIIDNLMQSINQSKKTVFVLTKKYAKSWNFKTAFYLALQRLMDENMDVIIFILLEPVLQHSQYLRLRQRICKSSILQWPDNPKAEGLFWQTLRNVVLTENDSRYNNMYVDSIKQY
Method in brief: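 TNFα secretion by hPBMCs across a μM dose range; MEC = lowest dose tested inducing cytokine, PC = dose giving highest level, PL = peak level at 10 μM. Data representative of one of three independent donors.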

[2] = molecular target: T2, Toll-like receptor 7 (Homo sapiens) (UniProt Q9NYK1); test: Agonist activity at TLR7 in human PBMC assessed as IFNalpha stimulation at 10 uM
T2 sequence (whole entry): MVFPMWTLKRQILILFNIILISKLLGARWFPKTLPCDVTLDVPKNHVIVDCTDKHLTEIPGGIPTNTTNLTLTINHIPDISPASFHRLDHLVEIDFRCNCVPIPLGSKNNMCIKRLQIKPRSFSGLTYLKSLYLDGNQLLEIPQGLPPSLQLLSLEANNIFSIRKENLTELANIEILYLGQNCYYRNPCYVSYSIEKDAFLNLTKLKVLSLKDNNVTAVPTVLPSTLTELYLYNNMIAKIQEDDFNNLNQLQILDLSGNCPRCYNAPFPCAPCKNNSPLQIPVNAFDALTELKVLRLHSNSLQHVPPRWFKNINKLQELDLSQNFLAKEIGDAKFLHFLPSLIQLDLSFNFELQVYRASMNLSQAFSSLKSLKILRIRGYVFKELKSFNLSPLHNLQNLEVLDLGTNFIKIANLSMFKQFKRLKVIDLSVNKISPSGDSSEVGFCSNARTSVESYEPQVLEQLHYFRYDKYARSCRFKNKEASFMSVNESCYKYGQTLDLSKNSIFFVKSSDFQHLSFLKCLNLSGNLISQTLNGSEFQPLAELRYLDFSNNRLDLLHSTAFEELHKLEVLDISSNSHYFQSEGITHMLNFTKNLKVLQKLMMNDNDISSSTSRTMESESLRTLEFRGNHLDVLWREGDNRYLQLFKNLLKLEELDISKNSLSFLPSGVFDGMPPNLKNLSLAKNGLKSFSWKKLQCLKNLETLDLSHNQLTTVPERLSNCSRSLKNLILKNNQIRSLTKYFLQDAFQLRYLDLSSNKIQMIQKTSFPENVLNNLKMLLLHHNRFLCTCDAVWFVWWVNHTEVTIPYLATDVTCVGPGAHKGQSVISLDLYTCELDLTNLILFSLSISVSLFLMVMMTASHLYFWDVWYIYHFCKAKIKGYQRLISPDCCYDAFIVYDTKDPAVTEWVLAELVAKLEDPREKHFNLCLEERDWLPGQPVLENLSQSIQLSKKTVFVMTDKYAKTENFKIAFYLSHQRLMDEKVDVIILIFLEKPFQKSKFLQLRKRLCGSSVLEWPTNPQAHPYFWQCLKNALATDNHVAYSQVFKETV
Method in brief: (§1)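 IFNα secretion by hPBMCs across a μM dose range; MEC = lowest dose tested inducing cytokine, PC = dose giving highest level, PL = peak level at 10 μM. Data representative of one of three independent donors.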

[3] = molecular target: T1, Toll-like receptor 8 (Homo sapiens); test: Agonist activity at TLR8 in human PBMC assessed as induction of myeloid dendritic cell maturation by measuring increase in CD86 level at 0.1 uM after 6 hrs by flow cytometry relative to control
Method in brief: (§2)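 hPBMCs stimulated 6 h at a single 0.1 μM dose; HLA-DR, MHC-I, CD80 and CD86 on mDCs and pDCs measured by flow cytometry, expressed as fold change versus unstimulated cells. Mean ± SD of three independent experiments in three different donors.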

[4] = molecular target: TLR7 and TLR8 (Homo sapiens) (UniProt Q9NYK1+Q9NR97); test: Agonist activity at TLR7/TLR8 in human PBMC assessed as IFN alpha level; method in brief: as §1
[5] = molecular target: T1, Toll-like receptor 8 (Homo sapiens); test: Agonist activity at TLR8 in human PBMC assessed as induction of myeloid dendritic cell maturation by measuring increase in MHC-1 level at 0.1 uM after 6 hrs by flow cytometry relative to control; method in brief: as §2
[6] = molecular target: T2, Toll-like receptor 7 (Homo sapiens); test: Agonist activity at TLR7 in human PBMC assessed as induction of plasmacytoid dendritic cell maturation by measuring increase in MHC-1 level at 0.1 uM after 6 hrs by flow cytometry relative to control; method in brief: as §2
[7] = molecular target: T2, Toll-like receptor 7 (Homo sapiens); test: Agonist activity at TLR7 in human PBMC assessed as induction of plasmacytoid dendritic cell maturation by measuring increase in HLA-DR level at 0.1 uM after 6 hrs by flow cytometry relative to control; method in brief: as §2
Toll-like receptor 7 = molecular target: T3, Toll-like receptor 7 (Homo sapiens, UniProt Q9NYK1); test: Agonist activity at human TLR7 expressed in HEK293 cells assessed as induction of NFKappaB activity after 24 hrs by SEAP reporter gene assay
T3 sequence (Q9NYK1 whole entry): T2 sequence (whole entry)
Method in brief: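 HEK293 cells stably transfected with hTLR7 or hTLR8 plus an NFκB-driven SEAP reporter, treated 24 h with compound over a μM range; SEAP secretion read out. EC50 as mean ± SD of three (TLR7) or four (TLR8) independent experiments.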

[8] = molecular target: T4, Toll-like receptor 9 (Homo sapiens) (UniProt Q9NR96); test: Agonist activity at human TLR9 expressed in HEK293 cells by SEAP reporter gene assay
T4 sequence (whole entry): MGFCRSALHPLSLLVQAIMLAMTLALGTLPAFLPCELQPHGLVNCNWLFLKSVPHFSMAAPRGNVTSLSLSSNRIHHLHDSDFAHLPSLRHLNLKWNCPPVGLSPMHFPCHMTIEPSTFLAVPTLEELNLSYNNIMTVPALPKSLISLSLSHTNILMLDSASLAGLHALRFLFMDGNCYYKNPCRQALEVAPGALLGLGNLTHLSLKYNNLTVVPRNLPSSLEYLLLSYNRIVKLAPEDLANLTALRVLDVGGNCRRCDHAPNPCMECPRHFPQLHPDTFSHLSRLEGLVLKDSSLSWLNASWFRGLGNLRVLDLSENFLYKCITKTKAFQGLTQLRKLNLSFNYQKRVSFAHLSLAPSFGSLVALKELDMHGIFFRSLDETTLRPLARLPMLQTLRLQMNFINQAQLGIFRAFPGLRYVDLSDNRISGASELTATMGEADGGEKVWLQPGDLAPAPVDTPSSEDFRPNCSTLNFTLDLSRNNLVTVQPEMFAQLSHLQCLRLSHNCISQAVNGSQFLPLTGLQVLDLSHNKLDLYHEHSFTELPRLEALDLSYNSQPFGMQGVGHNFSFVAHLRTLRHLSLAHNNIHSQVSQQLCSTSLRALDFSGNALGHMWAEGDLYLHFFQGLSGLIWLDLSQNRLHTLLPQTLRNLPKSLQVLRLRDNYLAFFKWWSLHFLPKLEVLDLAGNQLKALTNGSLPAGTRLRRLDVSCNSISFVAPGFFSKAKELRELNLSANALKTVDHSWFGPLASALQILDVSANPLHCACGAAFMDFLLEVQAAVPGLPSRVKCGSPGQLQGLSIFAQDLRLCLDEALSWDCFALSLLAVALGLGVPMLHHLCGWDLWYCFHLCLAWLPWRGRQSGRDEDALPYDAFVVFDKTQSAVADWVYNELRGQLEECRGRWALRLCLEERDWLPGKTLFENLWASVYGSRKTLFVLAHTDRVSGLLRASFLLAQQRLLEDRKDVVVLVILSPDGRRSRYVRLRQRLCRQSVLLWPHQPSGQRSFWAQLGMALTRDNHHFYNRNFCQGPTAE

[9] = molecular target: T2, Toll-like receptor 7 (Homo sapiens); test: Agonist activity at TLR7 in human PBMC assessed as induction of plasmacytoid dendritic cell maturation by measuring CD86 level at 0.1 uM after 6 hrs by flow cytometry; method in brief: as §2
[10] = molecular target: T2, Toll-like receptor 7 (Homo sapiens); test: Agonist activity at TLR7 in human PBMC assessed as induction of plasmacytoid dendritic cell maturation by measuring CD80 level at 0.1 uM after 6 hrs by flow cytometry; method in brief: as §2
[11] = molecular target: Toll-like receptor 3 (Homo sapiens) (UniProt O15455); test: Agonist activity at human TLR3 expressed in HEK293 cells by SEAP reporter gene assay
[12] = molecular target: T2, Toll-like receptor 7 (Homo sapiens); test: Agonist activity at TLR7 in human PBMC assessed as induction of plasmacytoid dendritic cell maturation by measuring increase in CD86 level at 0.1 uM after 6 hrs by flow cytometry relative to control; method in brief: as §2
[13] = molecular target: T2, Toll-like receptor 7 (Homo sapiens); test: Agonist activity at TLR7 in human PBMC assessed as induction of plasmacytoid dendritic cell maturation by measuring MHC-1 level at 0.1 uM after 6 hrs by flow cytometry; method in brief: as §2
[14] = molecular target: T2, Toll-like receptor 7 (Homo sapiens); test: Agonist activity at TLR7 in human PBMC assessed as induction of plasmacytoid dendritic cell maturation by measuring HLA-DR level at 0.1 uM after 6 hrs by flow cytometry; method in brief: as §2

Sequence of Toll-like receptor 3 (Homo sapiens) (O15455 whole entry): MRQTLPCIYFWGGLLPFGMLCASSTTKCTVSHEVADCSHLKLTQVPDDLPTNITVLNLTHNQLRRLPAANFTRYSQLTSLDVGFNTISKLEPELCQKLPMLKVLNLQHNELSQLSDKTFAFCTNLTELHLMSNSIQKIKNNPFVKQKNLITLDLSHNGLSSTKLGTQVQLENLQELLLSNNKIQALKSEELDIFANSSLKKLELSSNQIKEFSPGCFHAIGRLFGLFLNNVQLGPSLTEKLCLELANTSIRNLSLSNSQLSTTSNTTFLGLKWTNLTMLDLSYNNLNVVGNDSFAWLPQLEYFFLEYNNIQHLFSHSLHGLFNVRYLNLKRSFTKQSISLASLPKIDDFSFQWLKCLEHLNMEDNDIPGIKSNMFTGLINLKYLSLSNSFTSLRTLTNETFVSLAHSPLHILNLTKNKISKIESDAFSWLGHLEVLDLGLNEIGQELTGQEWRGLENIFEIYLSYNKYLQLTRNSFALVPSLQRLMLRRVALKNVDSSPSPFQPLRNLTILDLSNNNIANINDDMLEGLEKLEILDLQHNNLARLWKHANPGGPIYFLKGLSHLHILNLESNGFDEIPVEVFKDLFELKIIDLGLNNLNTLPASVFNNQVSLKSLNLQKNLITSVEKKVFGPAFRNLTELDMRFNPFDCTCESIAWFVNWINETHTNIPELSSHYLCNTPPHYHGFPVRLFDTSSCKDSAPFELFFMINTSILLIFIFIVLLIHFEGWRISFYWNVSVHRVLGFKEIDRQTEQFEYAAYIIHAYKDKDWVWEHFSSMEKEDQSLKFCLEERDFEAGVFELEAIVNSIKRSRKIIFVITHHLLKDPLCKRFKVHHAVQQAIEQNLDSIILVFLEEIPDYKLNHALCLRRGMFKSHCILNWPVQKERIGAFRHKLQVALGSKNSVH

CCOCc1nc2c(N)nc3ccccc3c2n1CC(C)(C)O
MEC [1]: 2 µM
Activity [2]: 1410 pg/mL
fold change (FC) [3]: 1.9
ECmax [4]: 10 µM
MEC [4]: 0.08 µM
fold change (FC) [5]: 1.4

CCCCOc1nc(N)c2[nH]c(=O)n(CCCCCC3CCNCC3)c2n1
Activity [2]: 4680 pg/mL
fold change (FC) [6]: 1.7 to 2.3
fold change (FC) [7]: 1.7 to 2.3
EC50 (Toll-like receptor 7): 0.45 µM

CCC[C@H](C)Oc1nc(N)c2[nH]c(=O)n(CCCCCC3CCNCC3)c2n1
Activity [2]: 2640 pg/mL
fold change (FC) [6]: 1.7 to 2.3
fold change (FC) [7]: 1.7 to 2.3
EC50 (Toll-like receptor 7): 0.24 µM

CCC[C@@H](C)Oc1nc(N)c2[nH]c(=O)n(CC3CCNCC3)c2n1
Activity [8]: inactive
Activity [9]: inactive
Activity [2]: 6210 pg/mL
Activity [10]: inactive
fold change (FC) [6]: 1.2 to 2.4
fold change (FC) [7]: 1.2 to 2.4
EC50 (Toll-like receptor 7): 35.8 µM
Activity [11]: inactive

CCCCOc1nc(N)c2[nH]c(=O)n(CC3CCNCC3)c2n1
Activity [8]: inactive
Activity [2]: 5900 pg/mL
fold change (FC) [12]: 1.4
fold change (FC) [6]: 1.2 to 2.4
fold change (FC) [7]: 1.2 to 2.4
EC50 (Toll-like receptor 7): 19.8 µM
Activity [11]: inactive

COCCOc1nc(N)c2[nH]c(=O)n(CC3CCNCC3)c2n1
Activity [8]: inactive
Activity [9]: inactive
Activity [2]: 2240 pg/mL
Activity [10]: inactive
Activity [13]: inactive
Activity [14]: inactive
EC50 (Toll-like receptor 7): > 500 µM
Activity [11]: inactive
